Shown are actives, neighbours in structure and some others; about 5.9% of the full set was active somewhere.
IDH1 mut inh: blocks human IDH1 R132H reductase activity; AID 624101; inhibition, % at 10 µM; O75874; diaphorase/resazurin fluorescence, 60 min; hit rate 0.18% among 70,000; in the data active means inhibition above about 34%; inconclusive means no clear call, values can overlap the other calls; inactive means below about 11%
GASC1 inh: blocks human GASC-1 (KDM4C) demethylase activity. GST-KDM4C 2-372, H3K9me3 peptide, LANCE TR-FRET. hit rate 0.15% among 96,000. Q9H3R0. inhibition, % at 12.5 µM. AID 720574;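 active means mean replicate inhibition above about 25%, with at least 55% of replicates also reaching it, limit read from the data, passing the limit was not always enough; inconclusive means only one of those two conditions met; inactive means neither condition met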
Target sequence (Q9H3R0 2-372 limits assumed): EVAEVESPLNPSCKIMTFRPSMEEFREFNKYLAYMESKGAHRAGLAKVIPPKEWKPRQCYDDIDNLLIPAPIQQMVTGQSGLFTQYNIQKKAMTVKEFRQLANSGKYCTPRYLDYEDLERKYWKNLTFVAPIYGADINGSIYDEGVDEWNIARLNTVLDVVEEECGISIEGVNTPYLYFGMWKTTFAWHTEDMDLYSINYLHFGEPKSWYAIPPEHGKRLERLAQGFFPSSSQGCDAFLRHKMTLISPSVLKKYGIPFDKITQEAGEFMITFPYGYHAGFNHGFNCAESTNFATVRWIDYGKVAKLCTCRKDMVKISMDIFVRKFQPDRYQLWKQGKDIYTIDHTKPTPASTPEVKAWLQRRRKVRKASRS
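System: N-terminal GST-fused human GASC-1 (KDM4C) fragment, residues 2-372; amount: enzyme final amount 10 nM; incubation: reaction 30 min RT, detection step 1 h RT; medium: HEPES buffer, pH 7.5, plus ascorbate; technique: LANCE TR-FRET, Eu antibody, ULight-streptavidin, EDTA, ex 340 nm, em 618/671 nm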
T cruzi growth-1: blocks T. cruzi growth in NIH3T3 culture; inhibition, % at 8.34 µM; hit rate 5.9% among 77,000; AID 624255; T. cruzi beta-gal in NIH3T3, GalScreen luminescence, 90 h;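 active means mean inhibition above about 93%, with at least 55% of replicates each passing it, limit read from the data, passing the limit was not always enough; inconclusive means only one of those two conditions holds; inactive means neither condition holds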
Pf Dd2 growth: P. falciparum Dd2 growth inhibition; activity change, % at 10 µM; SYBR Green, 72 h; active compounds read low; hit rate 2.3% among 94,000; in the data active means activity change below about -80%; inconclusive means no clear call, values can overlap the other calls
T cruzi growth-2: Trypanosoma cruzi proliferation inhibition | T. cruzi beta-gal in NIH3T3, GalScreen luminescence, 90 h | inhibition, % at 8.35 µM | shares compounds with T cruzi growth-1 | hit rate 72% among 5,600 | AID 651739;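 active means mean replicate inhibition above about 95% and at least 55% of replicates individually reaching it, limit read from the data; inconclusive means only one of the two criteria is met; inactive means neither criterion is met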
T cruzi growth-3: Trypanosoma cruzi proliferation inhibition; shares compounds with T cruzi growth-1; hit rate 21% among 5,600; AID 651740; T. cruzi beta-gal in NIH3T3, GalScreen luminescence, 90 h; inhibition, % at 2.09 µM;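 active means mean inhibition above about 95%, with at least 55% of replicates also reaching it, limit read from the data; inconclusive means meets just one of the two conditions; inactive means meets neither condition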
3T3 cytotox: cytotoxicity in mouse NIH/3T3 fibroblasts; cytotoxicity (signal decrease), % at 8.35 µM; hit rate 14% among 5,600; shares compounds with T cruzi growth-1; NIH/3T3 viability, CellTiter-Glo ATP luminescence, 90 h;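 active means mean signal decrease across replicates above about 35% based on untreated-well scatter, with enough replicates individually passing, limit read from the data; inconclusive means no rule stated though some were filed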
3T3 cytotox 2: NIH/3T3 (mouse) viability loss; NIH/3T3 viability, CellTiter-Glo ATP luminescence, 90 h; hit rate 56% among 5,600; inhibition, % at 24.9 µM; shares compounds with T cruzi growth-1;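 active means mean loss of cell viability signal at or above a set limit, and enough replicates individually reaching it; inconclusive means meets only the mean limit or only the replicate share; inactive means meets neither condition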
Numbers stand for hits; . = inactive; ? = inconclusive; / = no result given; ! = not confirmed by another sample.

SMILES	IDH1 mut inh	GASC1 inh	T cruzi growth-1	Pf Dd2 growth	T cruzi growth-2	T cruzi growth-3	3T3 cytotox	3T3 cytotox 2
O=C(Nc1ccc(Cl)cc1)N[C@H]1CC[C@@H](CCNC(=O)c2ccccc2F)O[C@@H]1CO	.	.	142	.	.	.	.	.
Cc1noc(C)c1S(=O)(=O)N(C)C[C@H]1OCCCC[C@@H](C)Oc2ccc(NS(=O)(=O)c3ccc(Cl)cc3)cc2C(=O)N([C@@H](C)CO)C[C@@H]1C	/	.	99.7	.	106.5	.	.	.
COc1ccccc1-c1ccc2c(c1)O[C@H](CN(C)C(=O)c1ccncc1)[C@H](C)CN([C@H](C)CO)S2(=O)=O	.	.	.	.	/	/	/	/
COc1cccc(CN2CCCCN3[C@H](CO)[C@H](c4ccc(-c5cccc(C#N)c5)cc4)[C@@H]3C2)c1	/	.	110.9	.	108.0	100.8	.	102.5
COCC(=O)Nc1ccc2c(c1)OC[C@@H](C)N(Cc1cc(F)ccc1F)C[C@H](C)[C@@H](OC)CN(C)C2=O	.	.	107	.	.	.	.	.
C[C@H](CO)N1C[C@H](C)[C@H](CN(C)Cc2ccc(Cl)c(Cl)c2)OCCCC[C@H](C)Oc2ccc(NC(=O)Nc3ccc(F)cc3)cc2C1=O	.	.	100.3	.	.	108.4	.	54.9
COc1ccc(NC(=O)N2CCCCN3[C@H](CO)[C@H](c4ccc(C#Cc5ccccc5)cc4)[C@H]3C2)cc1	/	/	.	.	/	/	/	/
Cc1ccc(-c2ccc([C@@H]3[C@H](CO)N4CCCCN(S(=O)(=O)c5cccc(C)c5)C[C@@H]34)cc2)cc1	/	/	108	.	?	98	.	104
C[C@H](CO)N1C[C@H](C)[C@H](CN(C)S(=O)(=O)c2ccccc2)Oc2ncc(/C=C/c3ccccc3)cc2C1=O	.	.	113!	.	?	.	.	71
CC(C)NC(=O)Nc1ccc2c(c1)C(=O)N([C@H](C)CO)C[C@@H](C)[C@@H](CN(C)C(=O)Nc1ccc(C(F)(F)F)cc1)OCCCC[C@@H](C)O2	/	.	105	.	104	.	.	.
C[C@@H]1CCCCO[C@@H](CN(C)CC2CCCCC2)[C@H](C)CN([C@H](C)CO)C(=O)c2cc(NC(=O)c3ccccc3)ccc2O1	/	.	117	.	112	?	.	105
O=S(=O)(c1cccc(F)c1)N1CC[C@@H]2[C@H]1c1cc(C#Cc3ccccc3F)ccc1N[C@@H]2CO	/	.	?	.	.	108	.	104
CN(C)CC(=O)N1CCCCN2[C@H](CO)[C@H](c3ccc(/C=C/c4ccccc4)cc3)[C@@H]2C1	/	.	100.6	.	111.8	110.1	89.0	104.3
COc1cc(C(=O)Nc2ccc(S(=O)(=O)Nc3ccccn3)cc2)cc(OC)c1OC	.	/	/	/	/	/	/	/
COc1ccc(Cl)cc1NC(=O)CSc1nnc(-c2cc3cc(Br)ccc3o2)n1C	.	/	/	/	/	/	/	/
Nc1cc(N)nc(SCC(=O)Nc2cccc(C(F)(F)F)c2)n1	.	/	/	/	/	/	/	/
Cc1cc(-c2nc3ccccc3s2)ccc1NC(=O)COc1ccccc1[N+](=O)[O-]	.	/	/	/	/	/	/	/
Cc1ccc(OCC(=O)Nc2ccc3oc(-c4c(F)c(F)c(F)c(F)c4F)nc3c2)cc1	.	/	/	/	/	/	/	/
COC(=O)c1ccc(NC(=O)C2Cc3ccccc3CN2S(=O)(=O)c2ccc(F)cc2)cc1 (stereo not given)	.	/	/	/	/	/	/	/
C[C@H](CO)N1C[C@H](C)[C@@H](CN(C)C(=O)C2CCCCC2)OCCCC[C@H](C)Oc2ccc(NS(=O)(=O)c3ccc(Cl)cc3)cc2C1=O	/	.	.	.	/	/	/	/

Bioassay records (PubChem)
